Assay results reported in PMC3158287 (Nature chemical biology, 2011).
One block for each compound: values may come before it. Peptide text beside a SMILES is read from it. * marks the point of attachment. Cbz = O=C(OCc1ccccc1)*

What was measured:
OSBP [1] = biological target: T1, OSBP (Homo sapiens, UniProt P22059); test: OSBP protein levels by western blotting; format: cell-based; settings: HCT-116 cells; 25-OHC 10 μM
T1 sequence (P22059 1-807): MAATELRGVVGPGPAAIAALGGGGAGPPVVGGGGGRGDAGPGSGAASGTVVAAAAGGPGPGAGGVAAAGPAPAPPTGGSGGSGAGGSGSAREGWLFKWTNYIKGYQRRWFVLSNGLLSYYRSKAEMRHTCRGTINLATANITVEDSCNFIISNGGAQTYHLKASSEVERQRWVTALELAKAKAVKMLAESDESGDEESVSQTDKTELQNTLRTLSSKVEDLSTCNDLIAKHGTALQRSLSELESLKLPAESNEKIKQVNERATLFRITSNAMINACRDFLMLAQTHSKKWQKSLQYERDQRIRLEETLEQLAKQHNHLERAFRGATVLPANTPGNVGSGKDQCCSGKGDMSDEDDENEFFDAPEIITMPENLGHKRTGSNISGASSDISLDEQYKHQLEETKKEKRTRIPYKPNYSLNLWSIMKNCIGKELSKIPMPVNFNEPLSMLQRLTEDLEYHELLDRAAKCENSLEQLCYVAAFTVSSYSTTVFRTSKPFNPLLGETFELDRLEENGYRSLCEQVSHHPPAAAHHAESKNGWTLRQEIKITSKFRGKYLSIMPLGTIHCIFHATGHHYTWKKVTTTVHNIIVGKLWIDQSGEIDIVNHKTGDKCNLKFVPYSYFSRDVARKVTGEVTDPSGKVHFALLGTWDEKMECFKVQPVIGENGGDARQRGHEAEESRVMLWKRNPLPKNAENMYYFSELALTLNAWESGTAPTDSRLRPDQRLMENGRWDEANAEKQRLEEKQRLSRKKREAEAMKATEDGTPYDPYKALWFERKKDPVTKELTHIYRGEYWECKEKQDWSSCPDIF
Summary of the method: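 HCT-116 cells were treated with test compound at 50 nM or 10 nM over a time course including 24 h. Some samples also received proteasome inhibitor MG-132 or lactacystin. OSBP was measured by western blotting with polyclonal rabbit anti-OSBP (N-terminus) antibody. Data are n = 3, compared with vehicle-treated cells by two-tailed Student's t-test.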

HCT-116 cells = test: Suppression of antiproliferative activity by 25-OHC coadministration; format: cell-based, human; settings: HCT-116 and HeLa cell lines
Summary of the method: (§1)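 HCT-116 p21+/+ and p21−/− cells were seeded in 96-well plates and rested 24 h. A time-zero plate was read with CellTiter-Blue (resazurin) after 90 min at 37 °C, fluorescence 544 nm ex / 590 nm em. Serially diluted test compound was added as 4× solution. Viability was re-read at 48 h and GI50 derived. For coadministration, 10 μM 25-OHC was added with test compound at 250 nM or 10 nM.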

ORP4L-Myc-His = biological target: T2, ORP4L-Myc-His (Homo sapiens, UniProt Q969R2); test: [3H]25-OHC charcoal-dextran binding assay, ORP4L-Myc-His
T2 sequence (Q969R2 1-916): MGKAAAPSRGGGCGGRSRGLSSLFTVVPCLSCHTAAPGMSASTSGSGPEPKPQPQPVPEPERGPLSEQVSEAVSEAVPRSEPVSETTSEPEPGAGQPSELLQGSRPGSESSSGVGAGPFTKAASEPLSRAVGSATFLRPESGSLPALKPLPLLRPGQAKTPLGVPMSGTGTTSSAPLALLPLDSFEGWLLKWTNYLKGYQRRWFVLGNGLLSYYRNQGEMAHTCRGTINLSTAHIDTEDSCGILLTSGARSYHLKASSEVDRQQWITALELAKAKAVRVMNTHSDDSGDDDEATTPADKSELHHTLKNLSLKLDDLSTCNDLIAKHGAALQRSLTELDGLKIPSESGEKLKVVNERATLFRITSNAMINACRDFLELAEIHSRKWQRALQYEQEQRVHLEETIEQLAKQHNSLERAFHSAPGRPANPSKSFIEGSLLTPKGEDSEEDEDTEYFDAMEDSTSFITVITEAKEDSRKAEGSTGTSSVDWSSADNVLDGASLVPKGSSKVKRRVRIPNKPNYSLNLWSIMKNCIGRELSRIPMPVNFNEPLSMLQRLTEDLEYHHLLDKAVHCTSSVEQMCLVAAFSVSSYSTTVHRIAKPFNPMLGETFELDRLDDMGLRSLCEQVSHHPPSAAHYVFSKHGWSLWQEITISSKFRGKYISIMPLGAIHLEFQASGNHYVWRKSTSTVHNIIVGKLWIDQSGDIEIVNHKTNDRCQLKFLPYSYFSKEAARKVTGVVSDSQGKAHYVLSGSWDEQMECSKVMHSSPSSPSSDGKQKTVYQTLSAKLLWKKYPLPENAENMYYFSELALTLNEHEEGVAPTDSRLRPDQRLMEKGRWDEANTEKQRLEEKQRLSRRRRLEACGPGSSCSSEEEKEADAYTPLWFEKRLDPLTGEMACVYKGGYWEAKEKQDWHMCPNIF

OSBP-Myc-His = biological target: T3, OSBP-Myc-His (Homo sapiens, UniProt P22059); test: [3H]25-OHC charcoal-dextran binding assay, wild-type OSBP-Myc-His
T3 sequence (P22059 1-807): T1 sequence (P22059 1-807)

human cancer cell lines = settings: cited from earlier work
OSBP [2] = biological target: T1, OSBP; test: OSBP localization by immunofluorescence microscopy, HCT-116; format: cell-based; settings: HCT-116 cells, 4 h; 5 μM schweinfurthin A, 10 nM OSW-1, 20 nM cephalostatin 1
Summary of the method: (§2)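 Cells on coverslips were grown 72 h, then given test compound or vehicle (4 h for HCT-116). They were fixed 10 min in 3.7% formaldehyde/PBS and permeabilised 5 min in 0.5% Triton X-100. Blocking used Image-iT FX, then 1% BSA/PBS. Rabbit anti-OSBP (N-terminus) and mouse anti-p230 were applied overnight at 4 °C, then Alexa Fluor secondaries for 60 min with Hoechst 33258. Imaging was by confocal microscopy.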

HCT-116 p21^−/− cells = test: Cell viability assay, HCT-116 p21-/-; format: cell-based, human; settings: GI50 after 48 h
Summary of the method: as §1

OSBP [3] = biological target: T1, OSBP; test: OSBP localization by immunofluorescence microscopy, A549; format: cell-based; settings: A549 cells
Summary of the method: as §2

[4] = test system: HeLa cells overexpressing ORP4L; test: Overexpression-viability assay, ORP4L-Myc-His; format: cell-based, human; settings: 48 h, versus lacZ
[5] = test system: HCT-116 p21^−/− cells stably transfected with shOSBP or shNT; test: OSBP shRNA knockdown and dose-shift experiment; format: cell-based, human; settings: 72 h
Summary of the method: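 HCT-116 p21−/− cells were stably transfected with OSBP-targeting or nontargeting shRNA in the pSIREN-RetroQ vector. […] Values are mean ± s.d. of 3–4 experiments, compared with shNT cells by two-tailed Student's t-test.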

[6] = test system: sphingomyelin biosynthesis in CHO-K1 cells; test: Sphingomyelin biosynthesis, [3H]serine pulse labeling, CHO-K1; format: cell-based, Chinese hamster
[7] = test system: HeLa cells overexpressing wild-type OSBP; test: Overexpression-viability assay, wild-type OSBP-Myc-His; format: cell-based, human; settings: 48 h, versus lacZ

Structure (SMILES): CC(C)C[C@@H](C=O)NC(=O)[C@H](CC(C)C)NC(=O)[C@H](CC(C)C)NC(=O)OCc1ccccc1 [MG-132, reference compound] (Cbz-Leu-Leu-Leu-aldehyde)
- Effect on OSBP levels (compound alone) (OSBP [1]): did not affect OSBP concentrations

Structure (SMILES): C[C@H]1CCC/C=C/[C@@H]2C[C@H](O)C[C@H]2[C@H](O)/C=C/C(=O)O1 [brefeldin A, reference compound]
- Effect of 25-OHC coadministration on antiproliferative activity (HCT-116 cells): did not affect

- Effect on OSBP levels (compound alone) (OSBP [1]): did not affect OSBP concentrations
Structure (SMILES): CC(=O)N[C@@H](CSC(=O)[C@]1([C@@H](O)C(C)C)NC(=O)[C@H](C)[C@@H]1O)C(=O)O [lactacystin, reference compound]

Structure (SMILES): CC1C2C(CC3C4CCC5Cc6nc7c(nc6CC5(C)C4CC(O)C32C)CC2CC(O)C3C4=CC5OC6(CCC(C)(O)CO6)C(C)C5(O)C4(C)C(O)CC3C2(C)C7)OC12CCC(C)(C)O2 (stereo not shown) [ritterazine B]
- Ki (ORP4L-Myc-His): > 360 nM
- Ki (OSBP-Myc-His): 28 ± 4 nM
- GI50 (half-maximal inhibitory concentration) (human cancer cell lines): nanomolar range
- OSBP localization (OSBP [2]): This effect was also observed
- p21^−/− selectivity of growth inhibition (HCT-116 p21^−/− versus wild-type) (HCT-116 p21^−/− cells): selectively growth-inhibitory

Structure (SMILES): COc1cc(/C=C/c2cc(O)c(C/C=C(\C)CCC=C(C)C)c(O)c2)cc2c1O[C@]1(C)C[C@@H](O)[C@@H](O)C(C)(C)[C@H]1C2 [schweinfurthin B]
- OSBP localization (OSBP [3]): perinuclear OSBP staining similar to that seen with 25-OHC
- GI50 (half-maximal inhibitory concentration) (human cancer cell lines): nanomolar range

Structure (SMILES): CC(=O)O[C@H]1C(=O)[C@@]2(C)[C@H]([C@H](OC(=O)c3ccccc3)[C@]3(O)C[C@H](OC(=O)[C@H](O)[C@@H](NC(=O)c4ccccc4)c4ccccc4)C(C)=C1C3(C)C)[C@]1(OC(C)=O)CO[C@@H]1C[C@@H]2O [taxol, reference compound]
- Desensitization factor by ORP4L overexpression (relative GI30) [4]: not affected
- Effect of 25-OHC coadministration on antiproliferative activity (HCT-116 cells): did not affect
- Sensitization by OSBP shRNA knockdown (GI50 shift shOSBP vs shNT) [5]: not affected
- Inhibition of sphingomyelin biosynthesis (control cytotoxic / ER stress agents) [6]: did not occur
- Desensitization factor by OSBP overexpression (relative GI30) [7]: not affected

Structure (SMILES): C/C=C(/C)C(=O)O[C@H]1C(C)=C2[C@H]([C@@H]1OC(=O)CCCCCCC)[C@@](C)(OC(C)=O)C[C@H](OC(=O)CCC)[C@@]1(O)[C@H]2OC(=O)[C@@]1(C)O [thapsigargin]
- Inhibition of sphingomyelin biosynthesis (control cytotoxic / ER stress agents) [6]: did not occur
